≈ marks a conversion by molar mass, not a printed value. Calls of active or inactive are those of the source. The calls are words filed in the database; no cut-off is given here.
Tests used:
[1] = Competitive reversible inhibition of Escherichia coli O18:K1 C7 hldE-K expressed in Escherichia coli BL21 using D-manno-heptose 7-phosphate as substrate incubated for 30 mins prior to substrate addition measured after 30 mins by double reciprocal plot analysis in presence of ATP
Outline: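 ATP competition on E. coli HldE-K at 2 μM D-manno-heptose 7-phosphate with varied ATP. Initial velocities read by luciferase luminescence and analysed as a double reciprocal plot of 1/v versus 1/[ATP].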

[2] = Inhibition of Escherichia coli O18:K1 C7 hldE-K expressed in Escherichia coli BL21 using beta-heptose 7-phosphate as substrate incubated for 30 mins prior to substrate addition measured after 30 mins by luminescence assay
Outline: (§1)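 E. coli HldE (His-tagged, IPTG-induced, Ni-NTA-purified), 3 nM, preincubated 30 min at room temperature with inhibitor in Hepes pH 7.5, MnCl₂, KCl, 0.012% Triton-X100, DTT, MBP. Reaction with 0.2 μM heptose 7-phosphate and 0.2 μM ATP, 30 min at room temperature. Remaining ATP read by luciferase/luciferin luminescence; 6−10 concentrations fitted to a Langmuir model for IC50.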

Escherichia coli [3] = test: Inhibition of Escherichia coli O18:K1 C7 hldE-K expressed in Escherichia coli BL21 using D-manno-heptose 7-phosphate as substrate incubated for 30 mins prior to substrate addition measured after 30 mins by luminescence assay; outline: as §1
Escherichia coli [4] = test: Inhibition of Escherichia coli O18:K1 C7 hldE-K expressed in Escherichia coli BL21 using beta-heptose 7-phosphate as substrate incubated for 30 mins prior to substrate addition measured after 30 mins by luminescence assay in presence of Triton-X 100
Outline: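 E. coli HldE kinase luminescence assay with Triton-X100 at 100 μM to 1 mM added to test for promiscuous, aggregation-type inhibition. Otherwise 3 nM enzyme, 30 min inhibitor preincubation, and 30 min reaction with heptose 7-phosphate and ATP at room temperature.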

Escherichia coli [5] = test: Antimicrobial activity against tolC-deficient Escherichia coli O18:K1:H7 after overnight incubation in presence of erythromycin; format: functional
Outline: (§2)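 Broth microdilution MIC in cation-adjusted MHB, final inoculum 5 × 10⁵ CFU/mL from early-to-log preculture; serial compound dilutions in 2% DMSO, overnight at 35 °C, growth scored visually. Each strain tested with and without erythromycin (1 μg/mL for K12 ΔacrAB ΔtolC, 8 μg/mL for K1 wild type, 1 μg/mL for K1 ΔtolC).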

Escherichia coli [6] = test: Antimicrobial activity against acrAB, tolC-deficient Escherichia coli str. K-12 substr. MG1655 after 18 to 22 hrs; format: functional
Escherichia coli [7] = test: Antimicrobial activity against acrAB, tolC-deficient Escherichia coli str. K-12 substr. MG1655 assessed as inhibition of LPS synthesis at 2 ug/mL after 5 hrs by silver staining-based electrophoretic analysis; format: functional
Outline: (§3)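 Exponential LB cultures diluted to 5 × 10⁵ CFU/mL, incubated with compound (from water/DMSO 50/50) at 37 °C about 5 h to OD 0.2−0.4. OD-normalized pellets were PBS-washed, SDS-denatured at 95−100 °C, proteinase K-treated 1 h at 55 °C, and run on 16% SDS-PAGE with silver staining. The lowest dose yielding Re-LPS was recorded.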

[8] = Inhibition of Serratia marcescens NEM017811 hldE-K expressed in Escherichia coli BL21 using beta-heptose 7-phosphate as substrate incubated for 30 mins prior to substrate addition measured after 30 mins by luminescence assay
Outline: (§4)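 HldE kinase luminescence assay as for E. coli, with enzyme at 20 nM for K. pneumoniae, 20 nM for N. meningitidis and 10 nM for S. marcescens. Heptose 7-phosphate and ATP each at 0.2 μM; 30 min preincubation and 30 min reaction at room temperature.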

Klebsiella pneumoniae = test: Inhibition of Klebsiella pneumoniae ATCC 700603 hldE-K expressed in Escherichia coli BL21 using beta-heptose 7-phosphate as substrate incubated for 30 mins prior to substrate addition measured after 30 mins by luminescence assay; conditions: ATCC 700603, BL21; outline: as §4
[9] = Inhibition of Neisseria meningitidis 2C43 hldE-K expressed in Escherichia coli BL21 using beta-heptose 7-phosphate as substrate incubated for 30 mins prior to substrate addition measured after 30 mins by luminescence assay; outline: as §4
Escherichia coli [10] = test: Antimicrobial activity against acrAB, tolC-deficient Escherichia coli str. K-12 substr. MG1655 after overnight incubation in absence of erythromycin; format: functional; outline: as §2
Escherichia coli [11] = test: Antimicrobial activity against tolC-deficient Escherichia coli O18:K1:H7 assessed as inhibition of LPS synthesis at 16 ug/mL after 5 hrs by silver staining-based electrophoretic analysis; format: functional, organism-based; outline: as §3
HepG2 = test: Cytotoxicity against human HepG2 cells after overnight incubation by one cell proliferation assay; format: cell-based
Outline: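 HepG2 cells at 2 × 10⁴ per well in EMEM with 10% FBS, grown overnight at 37 °C in 5% CO₂. Medium then replaced by compound dilutions in medium with 2% DMSO for overnight incubation. Viability read by CellTiter Aqueous One MTS absorbance at 490 nm.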

[12] = Inhibition of Escherichia coli O18:K1 C7 ribokinase expressed in Escherichia coli BL21 using D-ribose as substrate incubated for 30 mins prior to substrate addition measured after 30 mins by luminescence assay
Outline: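 Ribokinase run as the HldE kinase assay: purified E. coli ribokinase at 0.6 nM, 3 μM D-ribose, 3 μM ATP. Inhibitor preincubated 30 min, reaction run 30 min at room temperature, luciferase luminescence read-out, IC50 from 6−10 concentrations.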

Escherichia coli [13] = test: Antimicrobial activity against tolC-deficient Escherichia coli O18:K1:H7 after overnight incubation in absence of erythromycin; format: functional; outline: as §2
Escherichia coli [14] = test: Antimicrobial activity against acrAB, tolC-deficient Escherichia coli str. K-12 substr. MG1655 after overnight incubation in presence of erythromycin; format: functional; outline: as §2
Escherichia coli [15] = test: Antimicrobial activity against wild type Escherichia coli O18:K1:H7 after overnight incubation; format: functional; outline: as §2
Escherichia coli [16] = test: Antimicrobial activity against hldE-deficient Escherichia coli O18:K1:H7 after overnight incubation; format: functional

Q: For `COc1cccc(OC)c1-c1cnnc(NCc2nc3ccccc3s2)n1`, which Ki [1] is on record?
A: 2.5 µM

Q: What about the IC50 [2] of the same molecule?
A: 2 µM

Q: And the inhibition (Escherichia coli [3])?
A: Active

Q: And the inhibition (Escherichia coli [4])?
A: Active

Q: For `O=C(COc1ccc2sc(CNc3nncc(-c4c(Cl)cccc4Cl)n3)nc2c1)NCCO`, which MIC (Escherichia coli [5]) is on record?
A: 16 µg/mL

Q: What about the MIC (Escherichia coli [6]) of the same molecule?
A: > 32 µg/mL

Q: What about the inhibition (Escherichia coli [7]) of the same molecule?
A: Active

Q: What about the IC50 [8] of the same molecule?
A: 0.076 µM

Q: And the IC50 (Klebsiella pneumoniae)?
A: 0.15 µM

Q: What about the IC50 [9] of the same molecule?
A: 1.9 µM

Q: What about the IC50 [2] of the same molecule?
A: 0.049 µM

Q: What about the MIC (Escherichia coli [10]) of the same molecule?
A: > 32 µg/mL

Q: And the inhibition (Escherichia coli [11])?
A: Active

Q: What about the Activity (HepG2) of the same molecule?
A: > 32 µg/mL

Q: And the IC50 [12]?
A: > 300 µM

Q: What about the MIC (Escherichia coli [13]) of the same molecule?
A: > 32 µg/mL

Q: And the MIC (Escherichia coli [14])?
A: 2 µg/mL

Q: What does the source list for `CC[C@H]1OC(=O)[C@H](C)C(=O)[C@H](C)[C@@H](O[C@@H]2O[C@H](C)C[C@H](N(C)C)[C@H]2O)[C@](C)(OC)C[C@@H](C)C(=O)[C@H](C)[C@H]2N(CCCCn3cnc(-c4cccnc4)c3)C(=O)O[C@]12C` [TELITHROMYCIN]?
A: MIC (Escherichia coli [15]): 8 µg/mL (≈ 9.85 µM); MIC (Escherichia coli [16]): 0.25 µg/mL (≈ 0.308 µM)

Q: Which MIC (Escherichia coli [15]) does the source give for `CO[C@H]1/C=C/O[C@@]2(C)Oc3c(C)c(O)c4c(O)c(c(/C=N/N5CCN(C)CC5)c(O)c4c3C2=O)NC(=O)/C(C)=C\C=C\[C@H](C)[C@H](O)[C@@H](C)[C@@H](O)[C@@H](C)[C@H](OC(C)=O)[C@@H]1C` [RIFAMPIN] here?
A: 8 µg/mL (≈ 9.72 µM)

Q: And the MIC (Escherichia coli [16])?
A: 0.125 µg/mL (≈ 0.152 µM)

Q: For `CC[C@H]1OC(=O)[C@H](C)[C@@H](O[C@H]2C[C@@](C)(OC)[C@@H](O)[C@H](C)O2)[C@H](C)[C@@H](O[C@@H]2O[C@H](C)C[C@H](N(C)C)[C@H]2O)[C@](C)(O)C[C@@H](C)C(=O)[C@H](C)[C@@H](O)[C@]1(C)O` [ERYTHROMYCIN], which MIC (Escherichia coli [15]) is on record?
A: 32 µg/mL (≈ 43.6 µM)

Q: What about the MIC (Escherichia coli [16]) of the same molecule?
A: 0.5 µg/mL (≈ 0.681 µM)

Q: With `CO[C@@H]1[C@@H](OC(N)=O)[C@@H](O)[C@H](Oc2ccc3c(O)c(NC(=O)c4ccc(O)c(CC=C(C)C)c4)c(=O)oc3c2C)OC1(C)C` [NOVOBIOCIN] as the molecule, how does the MIC (Escherichia coli [15]) read?
A: 32 µg/mL (≈ 52.2 µM)

Q: What about the MIC (Escherichia coli [16]) of the same molecule?
A: 0.5 µg/mL (≈ 0.816 µM)
